# ChEMBL document CHEMBL4257473, “Design, synthesis and antibacterial evaluation of a polycationic calix[4]arene derivative alone and in combination with antibiotics” (Medchemcomm, 2018)
# How the values were obtained:
# Type in all cases: functional
# [1] = tested on: Staphylococcus epidermidis; assay: Antibacterial activity against methicillin-resistant Staphylococcus epidermidis 57 after 24 hrs by microbroth dilution method; settings: Staphylococcus epidermidis, 57, 24 h
# How it was run: (§1)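 Broth microdilution per NCCLS guidelines in Mueller Hinton broth, from overnight cultures. Final inoculum 5×10^5 CFU mL⁻¹. Calixarene tested at 1–1024 μg mL⁻¹, ofloxacin 0.06–2048, chloramphenicol 1–2048, tetracycline 0.03–128 μg mL⁻¹. Plates incubated 37 °C for 24 h. MIC is the lowest concentration with no visible growth. Triplicate, with growth control, and modal value reported.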
# Staphylococcus aureus [2] = assay: Antibacterial activity against Staphylococcus aureus ATCC 6538 after 24 hrs by microbroth dilution method; settings: ATCC 6538, 24 h; how it was run: as §1
# Pseudomonas aeruginosa [3] = assay: Bactericidal activity against Pseudomonas aeruginosa isolate 1 incubated for 24 hrs followed by replating on Mueller hinton agar plates and measured after 24 hrs; settings: isolate 1, 24 h
# How it was run: (§2)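 MBC follows a broth microdilution MIC run (Mueller Hinton broth, 5×10^5 CFU mL⁻¹, 37 °C, 24 h). 15 µL from every clear well is seeded onto Mueller Hinton agar and incubated at 37 °C for 24 h. MBC is the lowest concentration giving no growth. At least three replicates, modal result used.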
# Pseudomonas aeruginosa [4] = assay: Antibacterial activity against Pseudomonas aeruginosa isolate 1 after 24 hrs by microbroth dilution method; settings: isolate 1, 24 h; how it was run: as §1
# Staphylococcus aureus [5] = assay: Bactericidal activity against Staphylococcus aureus ATCC 6538 incubated for 24 hrs followed by replating on Mueller hinton agar plates and measured after 24 hrs; settings: ATCC 6538, 24 h
# How it was run: (§3)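 MBC follows the broth microdilution MIC step (MHB, 5×10^5 CFU mL⁻¹, 37 °C, 24 h). 15 µL from every clear MIC well is seeded onto Mueller Hinton agar and incubated 37 °C for 24 h. MBC is the lowest concentration giving no growth. At least three replicates, and modal value reported.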
# [6] = tested on: Staphylococcus epidermidis; assay: Bactericidal activity against methicillin-resistant Staphylococcus epidermidis 57 incubated for 24 hrs followed by replating on Mueller hinton agar plates and measured after 24 hrs; settings: Staphylococcus epidermidis, 57, 24 h; how it was run: as §3
# [7] = tested on: Staphylococcus epidermidis; assay: Bactericidal activity against Staphylococcus epidermidis ATCC 35984 incubated for 24 hrs followed by replating on Mueller hinton agar plates and measured after 24 hrs; settings: ATCC 35984, 24 h; how it was run: as §3
# Staphylococcus aureus [8] = assay: Antibacterial activity against methicillin-resistant Staphylococcus aureus 15 after 24 hrs by microbroth dilution method; settings: Staphylococcus aureus, 15, 24 h; how it was run: as §1
# Staphylococcus aureus [9] = assay: Bactericidal activity against methicillin-resistant Staphylococcus aureus 15 incubated for 24 hrs followed by replating on Mueller hinton agar plates and measured after 24 hrs; settings: Staphylococcus aureus, 15, 24 h; how it was run: as §3
# [10] = tested on: Staphylococcus epidermidis; assay: Antibacterial activity against Staphylococcus epidermidis ATCC 35984 after 24 hrs by microbroth dilution method; settings: ATCC 35984, 24 h
# How it was run: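 Broth microdilution per NCCLS guidelines in Mueller Hinton broth, overnight culture inoculated at final 5×10^5 CFU mL⁻¹. Calixarene tested at 1-1024 µg mL⁻¹. Incubation 37 °C for 24 h. MIC taken as the lowest concentration with no visible growth. Growth control included, triplicate runs, modal value reported.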
# Pseudomonas aeruginosa [11] = assay: Bactericidal activity against Pseudomonas aeruginosa ATCC 9027 incubated for 24 hrs followed by replating on Mueller hinton agar plates and measured after 24 hrs; settings: ATCC 9027, 24 h; how it was run: as §2
# [12] = tested on: Staphylococcus epidermidis; assay: Potency index, ratio of chloramphenicol MBC to test compound MBC for Staphylococcus epidermidis 57
# Pseudomonas aeruginosa [13] = assay: Potency index, ratio of chloramphenicol MBC to test compound MBC for Pseudomonas aeruginosa isolate 1
# [14] = tested on: Staphylococcus epidermidis; assay: Potency index, ratio of chloramphenicol MIC to test compound MIC for Staphylococcus epidermidis 57
# Staphylococcus aureus [15] = assay: Antibacterial activity against Staphylococcus aureus ATCC 6538 assessed as FIC index after overnight incubation in presence of chloramphenicol by checkerboard assay
# How it was run: (§4)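 Checkerboard combination of the calixarene with each antibiotic, each agent at final 2 to 0.015 times its MIC, giving 64 combinations. Inoculum prepared in Mueller Hinton broth and added at final 5×10^5 CFU mL⁻¹. Plates incubated overnight at 37 °C, then FICI calculated from the combination MICs.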
# [16] = tested on: Staphylococcus epidermidis; assay: Potency index, ratio of ofloxacin MIC to test compound MIC for Staphylococcus epidermidis 57
# Pseudomonas aeruginosa [17] = assay: Potency index, ratio of ofloxacin MBC to test compound MBC for Pseudomonas aeruginosa isolate 1
# [18] = tested on: Staphylococcus epidermidis; assay: Potency index, ratio of chloramphenicol MIC to test compound MIC for Staphylococcus epidermidis ATCC 35984
# [19] = tested on: Staphylococcus epidermidis; assay: Potency index, ratio of chloramphenicol MBC to test compound MBC for Staphylococcus epidermidis ATCC 35984
# Staphylococcus aureus [20] = assay: Potency index, ratio of chloramphenicol MIC to test compound MIC for methicillin-resistant Staphylococcus aureus 15
# Staphylococcus aureus [21] = assay: Antibacterial activity against methicillin-resistant Staphylococcus aureus 15 assessed as FIC index after overnight incubation in presence of ofloxacin by checkerboard assay
# How it was run: (§5)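 Checkerboard combinations of calixarene with antibiotic, each at final concentrations from 2 to 0.015 × its MIC, giving 64 combinations per plate. Inoculum prepared in MHB, final 5×10^5 CFU mL⁻¹. Incubated overnight at 37 °C. Fractional inhibitory concentration index calculated from the combination MICs.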
# [22] = tested on: Staphylococcus epidermidis; assay: Antibacterial activity against Staphylococcus epidermidis ATCC 35984 assessed as FIC index after overnight incubation in presence of ofloxacin by checkerboard assay; how it was run: as §4
# [23] = tested on: Staphylococcus epidermidis; assay: Antibacterial activity against methicillin-resistant Staphylococcus epidermidis 57 assessed as FIC index after overnight incubation in presence of ofloxacin by checkerboard assay; how it was run: as §5
# Staphylococcus aureus [24] = assay: Antibacterial activity against Staphylococcus aureus ATCC 6538 assessed as FIC index after overnight incubation in presence of tetracycline by checkerboard assay; how it was run: as §4
# Pseudomonas aeruginosa [25] = assay: Potency index, ratio of chloramphenicol MIC to test compound MIC for Pseudomonas aeruginosa isolate 1
# Staphylococcus aureus [26] = assay: Potency index, ratio of chloramphenicol MBC to test compound MBC for methicillin-resistant Staphylococcus aureus 15
# Pseudomonas aeruginosa [27] = assay: Antibacterial activity against Pseudomonas aeruginosa isolate 1 assessed as FIC index after overnight incubation in presence of ofloxacin by checkerboard assay; how it was run: as §4
# Pseudomonas aeruginosa [28] = assay: Antibacterial activity against Pseudomonas aeruginosa ATCC 9027 assessed as FIC index after overnight incubation in presence of ofloxacin by checkerboard assay; how it was run: as §4
# Pseudomonas aeruginosa [29] = assay: Antibacterial activity against Pseudomonas aeruginosa ATCC 9027 after 24 hrs by microbroth dilution method; settings: ATCC 9027, 24 h; how it was run: as §1
# Pseudomonas aeruginosa [30] = assay: Antibacterial activity against Pseudomonas aeruginosa ATCC 9027 assessed as FIC index after overnight incubation in presence of tetracycline by checkerboard assay; how it was run: as §5
# Staphylococcus aureus [31] = assay: Antibacterial activity against methicillin-resistant Staphylococcus aureus 15 assessed as FIC index after overnight incubation in presence of tetracycline by checkerboard assay; how it was run: as §5
# [32] = tested on: Staphylococcus epidermidis; assay: Antibacterial activity against Staphylococcus epidermidis ATCC 35984 assessed as FIC index after overnight incubation in presence of chloramphenicol by checkerboard assay; how it was run: as §5
# Pseudomonas aeruginosa [33] = assay: Antibacterial activity against Pseudomonas aeruginosa isolate 1 assessed as FIC index after overnight incubation in presence of chloramphenicol by checkerboard assay; how it was run: as §4
# [34] = tested on: Staphylococcus epidermidis; assay: Antibacterial activity against methicillin-resistant Staphylococcus epidermidis 57 assessed as FIC index after overnight incubation in presence of tetracycline by checkerboard assay; how it was run: as §5
# Staphylococcus aureus [35] = assay: Antibacterial activity against Staphylococcus aureus ATCC 6538 assessed as FIC index after overnight incubation in presence of ofloxacin by checkerboard assay; how it was run: as §4
# Pseudomonas aeruginosa [36] = assay: Antibacterial activity against Pseudomonas aeruginosa ATCC 9027 assessed as FIC index after overnight incubation in presence of chloramphenicol by checkerboard assay; how it was run: as §4
# Pseudomonas aeruginosa [37] = assay: Antibacterial activity against Pseudomonas aeruginosa isolate 1 assessed as FIC index after overnight incubation in presence of tetracycline by checkerboard assay; how it was run: as §4
# [38] = tested on: Staphylococcus epidermidis; assay: Potency index, ratio of ofloxacin MBC to test compound MBC for Staphylococcus epidermidis 57
structure (smiles),measurement,setting,value
CC1COc2c(N3CCN(C)CC3)c(F)cc3c(=O)c(C(=O)O)cn1c23 (stereo not drawn) [OFLOXACIN],MIC,[1],512 µg/mL
same,MIC,Staphylococcus aureus [2],0.25 µg/mL
same,MBC,Pseudomonas aeruginosa [3],512 µg/mL
same,MIC,Pseudomonas aeruginosa [4],256 µg/mL
same,MBC,Staphylococcus aureus [5],0.5 µg/mL
same,MBC,[6],> 2050 µg/mL
same,MBC,[7],0.5 µg/mL
same,MIC,Staphylococcus aureus [8],512 µg/mL
same,MBC,Staphylococcus aureus [9],> 2050 µg/mL
same,MIC,[10],0.25 µg/mL
same,MBC,Pseudomonas aeruginosa [11],2 µg/mL
CCCOc1c2cc(C[N+](C)(CCO)CCO)cc1Cc1cc(C[N+](C)(CCO)CCO)cc(c1OCCC)Cc1cc(C[N+](C)(CCO)CCO)cc(c1OCCC)Cc1cc(C[N+](C)(CCO)CCO)cc(c1OCCC)C2.[Cl-].[Cl-].[Cl-].[Cl-],Ratio,[12],32
same,MIC,[1],4 µg/mL
same,Ratio,Pseudomonas aeruginosa [13],4
same,Ratio,[14],2
same,fractional inhibitory concentration index (FICI),Staphylococcus aureus [15],1.12
same,Ratio,[16],131
same,Ratio,Pseudomonas aeruginosa [17],2
same,Ratio,[18],4
same,Ratio,[19],16
same,Ratio,Staphylococcus aureus [20],2
same,MIC,Staphylococcus aureus [2],4 µg/mL
same,fractional inhibitory concentration index (FICI),Staphylococcus aureus [21],1
same,fractional inhibitory concentration index (FICI),[22],1.25
same,fractional inhibitory concentration index (FICI),[23],1
same,fractional inhibitory concentration index (FICI),Staphylococcus aureus [24],1.48
same,Ratio,Pseudomonas aeruginosa [25],2
same,MBC,Pseudomonas aeruginosa [3],256 µg/mL
same,MIC,Pseudomonas aeruginosa [4],256 µg/mL
same,Ratio,Staphylococcus aureus [26],16
same,fractional inhibitory concentration index (FICI),Pseudomonas aeruginosa [27],0.62
same,fractional inhibitory concentration index (FICI),Pseudomonas aeruginosa [28],1.06
same,MIC,Pseudomonas aeruginosa [29],128 µg/mL
same,fractional inhibitory concentration index (FICI),Pseudomonas aeruginosa [30],1.06
same,MBC,Staphylococcus aureus [5],8 µg/mL
same,MBC,[6],8 µg/mL
same,fractional inhibitory concentration index (FICI),Staphylococcus aureus [31],1.03
same,fractional inhibitory concentration index (FICI),[32],1.03
same,MBC,[7],8 µg/mL
same,fractional inhibitory concentration index (FICI),Pseudomonas aeruginosa [33],0.53
same,fractional inhibitory concentration index (FICI),[34],1.03
same,fractional inhibitory concentration index (FICI),Staphylococcus aureus [35],1.25
same,fractional inhibitory concentration index (FICI),Pseudomonas aeruginosa [36],0.62
same,fractional inhibitory concentration index (FICI),Pseudomonas aeruginosa [37],0.56
same,MIC,Staphylococcus aureus [8],4 µg/mL
same,Ratio,[38],262
same,MBC,Staphylococcus aureus [9],8 µg/mL
same,MIC,[10],4 µg/mL
same,MBC,Pseudomonas aeruginosa [11],256 µg/mL
O=C(N[C@H](CO)[C@H](O)c1ccc([N+](=O)[O-])cc1)C(Cl)Cl [CHLORAMPHENICOL],MIC,[1],8 µg/mL
same,MIC,Staphylococcus aureus [2],4 µg/mL
same,MBC,Pseudomonas aeruginosa [3],1020 µg/mL
same,MIC,Pseudomonas aeruginosa [4],512 µg/mL
same,MIC,Pseudomonas aeruginosa [29],64 µg/mL
same,MBC,Staphylococcus aureus [5],8 µg/mL
same,MBC,[6],256 µg/mL
same,MBC,[7],128 µg/mL
same,MIC,Staphylococcus aureus [8],8 µg/mL
same,MBC,Staphylococcus aureus [9],128 µg/mL
same,MIC,[10],16 µg/mL
same,MBC,Pseudomonas aeruginosa [11],128 µg/mL
CN(C)[C@@H]1C(O)=C(C(N)=O)C(=O)[C@@]2(O)C(O)=C3C(=O)c4c(O)cccc4[C@@](C)(O)[C@H]3C[C@@H]12 [TETRACYCLINE],MIC,[1],1 µg/mL
same,MIC,Staphylococcus aureus [2],0.125 µg/mL
same,MBC,Pseudomonas aeruginosa [3],32 µg/mL
same,MIC,Pseudomonas aeruginosa [4],16 µg/mL
same,MIC,Pseudomonas aeruginosa [29],16 µg/mL
same,MBC,Staphylococcus aureus [5],4 µg/mL
same,MBC,[6],16 µg/mL
same,MBC,[7],8 µg/mL
same,MIC,Staphylococcus aureus [8],1 µg/mL
same,MBC,Staphylococcus aureus [9],16 µg/mL
same,MIC,[10],0.5 µg/mL
same,MBC,Pseudomonas aeruginosa [11],32 µg/mL
